Test results: ChEMBL document CHEMBL1129934, “Synthesis, antimalarial activity, and molecular modeling of tebuquine analogues” (J Med Chem, 1997)

Legend:
[1] = system: Plasmodium falciparum; assay: In vitro inhibition of chloroquine-sensitive Plasmodium falciparum HB3; format: functional, organism-based
Method in brief: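 HB3 parasites kept in human erythrocytes (2–5%) in RPMI 1640 with 25 mM HEPES, 32 mM NaHCO3, 10% human serum, gassed 3% O2/4% CO2/93% N2. 48 h assay: initial parasitemia 1%, 5% hematocrit, ethanol-dissolved drug (final <1% ethanol); [3H]-hypoxanthine (0.5 μCi) added at 24 h, counted after further 24 h. Triplicate; IC50 by probit interpolation of log dose–response.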

[2] = system: Plasmodium falciparum; assay: In vitro inhibition of chloroquine-resistant Plasmodium falciparum K1; format: functional, organism-based
Method in brief: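 P. falciparum K1 (uncloned, Thailand) kept in human erythrocytes in RPMI 1640 with 25 mM HEPES, 32 mM NaHCO3, 10% human serum, under 3% O2/4% CO2/93% N2. Stocks in ethanol, final <1% ethanol. 48 h test at 1% initial parasitemia, 5% hematocrit, 37 °C; [3H]-hypoxanthine added at 24 h, incorporation counted at 48 h. IC50 by probit interpolation of log dose–response; triplicate.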

[3] = Cellular accumulation ratio (CAR) for chloroquine sensitive HB3 strain of Plasmodium falciparum; format: functional
Method in brief: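 IC50 for HB3 measured at a range of inoculum sizes in the [3H]-hypoxanthine 48 h assay. It is extrapolated to zero inoculum to give the absolute IC50. CAR is calculated as (measured IC50 − absolute IC50)/(absolute IC50 × fractional volume of parasitized RBC).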

SMILES | IC50 [1] | IC50 ([2]; Plasmodium falciparum) | CAR [3] | IC50 [2]
CCN(CC)Cc1cc(Nc2ccnc3cc(Cl)ccc23)cc(-c2ccc(Cl)cc2)c1F | 104 nM | 101 nM |  | 
CCNCCCC(C)Nc1ccnc2cc(Cl)ccc12 (configuration not stated) [DESETHYLCHLOROQUINE] | 17 nM |  | 682 | 
CCN(CC)Cc1c(O)cc(F)c(Nc2ccnc3cc(Cl)ccc23)c1F | 47.3 nM |  | 922 | 
CC(C)(C)NCc1cc(Nc2ccnc3cc(Cl)ccc23)cc(-c2ccc(Cl)cc2)c1 | 56.6 nM | 74.2 nM | 1200 | 
CCN(CC)Cc1cc(Nc2ccnc3cc(Cl)ccc23)ccc1O | 3.7 nM | 27.2 nM | 12600 | 
CCN(CC)Cc1cc(Nc2ccnc3cc(Cl)ccc23)cc(F)c1O | 55.2 nM |  | 1510 | 
CCN(CC)Cc1cc(Nc2ccnc3cc(Cl)ccc23)ccc1F | 31.9 nM |  | 1710 | 
CCN(CC)Cc1cccc(Nc2ccnc3cc(Cl)ccc23)c1 | 16.2 nM |  | 3090 | 
CC(C)(C)NCc1cc(Nc2ccnc3cc(Cl)ccc23)cc(-c2ccc(Cl)cc2)c1O [TEBUQUINE] |  |  | 70200 | 42.1 nM
CC(C)(C)NCc1cc(Nc2ccnc3cc(Cl)ccc23)cc(-c2ccc(Cl)cc2)c1F [FLOUROTEBUQUINE] | 61.6 nM |  | 1080 | 
CC(C)(C)NCc1cc(Nc2ccnc3cc(Cl)ccc23)ccc1O [N-TERT-BUTYL-AMODIAQUINE] | 3.7 nM |  | 21100 | 
CCNCc1cc(Nc2ccnc3cc(Cl)ccc23)ccc1O [DESETHYL AMODIAQUINE] | 4.5 nM |  | 6410 | 
CCN(CC)CCCC(C)Nc1ccnc2cc(Cl)ccc12 (configuration not stated) |  |  | 1860 | 
